Bioassay records: PubChem, The Scripps Research Institute Molecular Screening Center
RBBP9 inh: blocks human serine hydrolase RBBP9; O75884; recombinant RBBP9, FP-Rh probe fluorescence polarization; inhibition, % at 7.94 µM; 220,000 compounds, 0.2% hits; AID 1515;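 active means inhibition above the campaign mean of all tested compounds plus 3 SD, cut at about 14% in these data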;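 further: plate controls were DMSO wells with RBBP9 for no effect and wells lacking RBBP9 protein for full effect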
Target sequence (O75884 whole entry, looked up): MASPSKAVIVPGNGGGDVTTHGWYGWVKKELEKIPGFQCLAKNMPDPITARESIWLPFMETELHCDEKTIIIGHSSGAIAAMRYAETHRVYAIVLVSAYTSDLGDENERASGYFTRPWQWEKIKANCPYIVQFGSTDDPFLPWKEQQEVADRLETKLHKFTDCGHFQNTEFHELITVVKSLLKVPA
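Measured by: FP readout at 525/598 nm; material: recombinant human RBBP9; also added: Serine-hydrolase probe FP-Rh, 375 nM pre-mixing; medium: Tris buffer pH 8.0, NaCl, Pluronic; replication: one well per compound; doses: one concentration, 7.94 µM nominal, 0.794% DMSO; timing: preincubation 30 min plus labeling 45 min at 25 °C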
PRMT1 FP inh: PRMT1 (human) inhibition, primary screen. Q99873. recombinant PRMT1, activity-based probe fluorescence polarization. inhibition, % at 2.79 µM. 370,000 compounds, 1.3% hits;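 active means inhibition above about 21% made by adding two undisclosed values, limit read from the data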
ABHD5 PLIN5 PPI: blocks binding of human ABHD5 to perilipin-5; 360,000 compounds, 0.78% hits; Q00G26+Q8WTS1; Split G. princeps luciferase complementation, luminescence, 4 h; inhibition, % at 4 µM; AID 602281;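 active means inhibition above the mean inhibition across every tested compound plus 3 SD, cut at about 22% in these data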;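 further: 0% = DMSO only wells and the 100% control is not disclosed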
UHRF1 MBD2 ctr: blocks human UHRF1 binding to methylated DNA | Q96T88 | UHRF1 binding to methylated oligo, TR-FRET | inhibition, % at 4.4 µM | 370,000 compounds, 0.75% hits;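 further: UHRF1 SRA domain binding a hemimethylated CpG hairpin DNA probe; 0% = median of test compound wells and 100% = reference inhibitor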
LEDGF integ inh: blocks HIV-1 LEDGF/p75-dependent DNA integration | TR-FRET IN-LEDGF/p75 DNA integration, Eu/Cy5 | inhibition, % at 3.7 µM | 370,000 compounds, 0.64% hits | AID 743269;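 active means inhibition above the screen-wide mean plus 3 SD, cut at about 13% in these data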;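 further: signal is the Cy5 over europium emission ratio at 671 and 618 nm; 0% = plate median of compound wells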
MBD2 DNA inh: MBD2-methylated oligo binding inhibition | Q9UBB5 | TR-FRET, MBD2 binding to methylated oligonucleotide | inhibition, % at 4.4 µM | 370,000 compounds, 0.31% hits; in the data active means inhibition above about 13%
Target sequence (Q9UBB5 whole entry, looked up): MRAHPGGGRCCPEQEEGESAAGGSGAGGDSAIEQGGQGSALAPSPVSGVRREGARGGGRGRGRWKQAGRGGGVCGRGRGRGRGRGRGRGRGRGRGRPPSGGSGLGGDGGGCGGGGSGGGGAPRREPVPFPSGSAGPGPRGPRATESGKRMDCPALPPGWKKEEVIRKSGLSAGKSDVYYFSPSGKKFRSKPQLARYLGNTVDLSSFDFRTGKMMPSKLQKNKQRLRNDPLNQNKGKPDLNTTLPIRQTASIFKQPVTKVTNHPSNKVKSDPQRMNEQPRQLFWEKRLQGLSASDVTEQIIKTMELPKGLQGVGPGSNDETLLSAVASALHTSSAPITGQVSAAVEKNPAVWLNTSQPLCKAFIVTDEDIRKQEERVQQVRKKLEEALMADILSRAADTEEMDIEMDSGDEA
PRMT1 confirm: PRMT1 (human) inhibition, FP confirmation; 3,300 compounds, 42% hits; shares compounds with PRMT1 FP inh; recombinant His-PRMT1, activity-based probe fluorescence polarization; inhibition, % at 2.79 µM;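 active means mean inhibition across replicates above the hit cutoff derived for the earlier primary screen, cut at about 22% in these data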
UHRF1 ctr MBD2: inhibits human UHRF1 binding to methylated oligonucleotide, MBD2 counter-screen | shares compounds with MBD2 DNA inh | TR-FRET | inhibition, % at 4.4 µM | 1,000 compounds, 25% hits | AID 720530;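 further: UHRF1 SRA domain binding a labeled hemimethylated CpG hairpin DNA; 0% = vehicle only and 100% = reference inhibitor with vehicle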
MBD2 DBD conf: confirmation of human MBD2-DBD methylated oligonucleotide binding inhibitors; shares compounds with MBD2 DNA inh; TR-FRET MBD2-DBD binding to methylated oligonucleotide; inhibition, % at 4.4 µM; 1,000 compounds, 26% hits; AID 720531; in the data active means inhibition above about 14%
IN multimer act: HIV-1 integrase multimerization activation, counter-screen; TR-FRET HIV-1 integrase multimerization, biochemical; activation, % at 7.7 µM; shares compounds with LEDGF integ inh; AID 1053131; 2,000 compounds, 17% hits; in the data active means activation above about 8.9%
TR-FRET interf: optically interferes with TR-FRET readout in LEDGF counter-screen; shares compounds with LEDGF integ inh; TR-FRET optical interference counterscreen, HIV-1 IN multimerization; inhibition, % at 7.7 µM; 2,000 tested, under 10 active;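 active means inhibition above the mean over all tested compounds plus 3 SD, which no compound reached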;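 further: 0% = integrase with antibodies and DMSO and 100% = antibodies without integrase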
LEDGF integ conf: LEDGF/p75-dependent HIV-1 integration inhibition, confirmation; AID 1053136; 2,000 compounds, 36% hits; inhibition, % at 3.7 µM; shares compounds with LEDGF integ inh; TR-FRET LEDGF/p75-dependent HIV-1 integration, biochemical; in the data active means inhibition above about 14%
The depositor's hits bear a star; / = not tested or not shown. The list is not random: actives were taken first. Their share in the collection is about 3.1%. Unless noted, no stated cut-off is given here; in the data, active means inhibition above about 21%; inactive means the rest.

SMILES	RBBP9 inh	PRMT1 FP inh	ABHD5 PLIN5 PPI	UHRF1 MBD2 ctr	LEDGF integ inh	MBD2 DNA inh	PRMT1 confirm	IN multimer act	TR-FRET interf	LEDGF integ conf	others
COC(=O)[C@]12C[C@H](CC(=O)N3CCN(C(=O)c4ccco4)CC3)C(=O)N(CCC3=CCCCC3)C1=C[C@H](C(C)(C)C)O[C@@H]2C	/	1	/	0	0	6	/	/	/	/
O=C(COC(=O)c1c2c(nc3ccccc13)/C(=C/c1ccco1)CC2)NC1CCCC1	-2	35*	9	45*	39*	14*	28*	/	/	/	UHRF1 ctr MBD2=43*;MBD2 DBD conf=32*
CC(=O)NCc1ccc(OCCCN2CCC(C(O)(c3ccccc3)c3ccccc3)CC2)cc1	/	7	/	3	-4	10	/	/	/	/
COc1ccc2c(c1)[C@@]1(NCCc3c1[nH]c1ccc(OC)cc31)C(=O)N2	/	-9	/	2	6	1	/	/	/	/
CCN(CC)Cc1cc(O)c(CN(CC)CC)cc1O	-6	30*	11	52*	64*	17*	76*	4	-22	57*	UHRF1 ctr MBD2=3;MBD2 DBD conf=-1
Cc1ccc(C(=O)C=Cc2cccc(C)c2)cc1	/	2	15	3	0	-1	/	/	/	/
CC(/C=N/n1c(-c2ccncc2)n[nH]c1=S)=C\c1ccco1	-3	27*	5	8	16*	-1	6	5	-17	11
COc1ccc(Cc2c3cc(OC)c(OC)cc3cc[n+]2C)cc1OC	/	/	-5	/	/	/	/	/	/	/
Cc1nn(-c2ccccc2)c2sc(C(=O)N3CCN(Cc4ccc(F)cc4)CC3)cc12	/	4	/	0	-1	6	/	/	/	/
CCC(C)(C)NC(=O)Cn1c(-c2ccc(C)cc2)noc1=O	-9	0	3	-2	0	-1	/	/	/	/
CC(=O)C1=C(O)C(=O)N(CCc2c[nH]c3ccccc23)C1c1ccco1 (stereo not drawn)	0	28*	-1	2	15*	-4	5	2	-6	13
COc1ccc(-c2nnc(SCC(=O)NN=C(C)c3cccc4ccccc34)n2-c2ccccc2)cc1	/	-2	/	-5	-3	1	/	/	/	/
COC(=O)[C@]12C[C@H](CC(=O)NCc3cccc4ccccc34)C(=O)N(CCc3ccc(OC)c(OC)c3)C1=C[C@H](C(C)(C)C)O[C@@H]2C	/	1	/	0	4	-4	/	/	/	/
O=C1CCC2(CCC(c3ccccc3)CC2)N1CCCO (stereo not drawn)	/	3	/	1	0	1	/	/	/	/
N#CCC[C@H]1CC[C@]2(CCCN(Cc3ccc(Br)cc3)C2)O1	/	3	/	-1	-3	-5	/	/	/	/
CN=CC1=C(O)c2ccccc2C1=O	-4	-1	0	-3	-1	5	/	/	/	/
Cc1cc(O)c(N=Cc2cc3c(cc2[N+](=O)[O-])OCO3)cc1C	/	25*	10	0	19*	-2	22*	6	-30	6
CCc1noc(C)c1C(=O)NNC(=O)c1nn(CC)c(=O)c2ccccc12	/	-3	-11	0	1	3	/	/	/	/
CCOC(=O)C1(CCOC)CCN(Cc2cnc(-c3cccc(C)c3)nc2)CC1	-5	4	-5	0	5	5	/	/	/	/
Cc1ccccc1NC(=O)c1sc2nc3c(c(-c4ccco4)c2c1N)CCC3	-4	44*	-5	14	46*	5	9	1	-7	1
Cn1c(CNc2ccc(O)cc2)nc2ccccc21	/	39*	0	7	16*	-6	-3	5	-20	-2
Cc1nnc(-n2cccc2)s1	/	-3	/	-2	1	3	/	/	/	/
O=C1CC(c2ccco2)CC(O)=C1C=Nc1cc(Cl)cc(Cl)c1 (stereo not drawn)	4	28*	5	33*	45*	8	13	0	2	0
Cc1cc(NS(=O)(=O)c2ccc(NC(=O)CSc3nnc(-c4ccncc4)n3Cc3ccco3)cc2)nc(C)n1	/	33*	/	7	36*	6	-1	1	-5	-9
COc1cc2cc3c(N)c(C(=O)Nc4sc(C)c(C)c4C#N)sc3nc2cc1OC	-7	27*	-6	3	15*	-5	2	27*	-94	46*
SMILES	RBBP9 inh	PRMT1 FP inh	ABHD5 PLIN5 PPI	UHRF1 MBD2 ctr	LEDGF integ inh	MBD2 DNA inh	PRMT1 confirm	IN multimer act	TR-FRET interf	LEDGF integ conf	others
N#C/C(=C\c1ccc(C#N)cc1)C(=O)c1ccccc1	-2	-2	11	-1	1	2	/	/	/	/
CC(=O)Nc1sc2c(c1-c1nc3ccccc3s1)CCN(C(C)C)CC2	/	37*	/	3	0	22*	11	/	/	/	UHRF1 ctr MBD2=7;MBD2 DBD conf=26*
C[C@H](CO)N1C[C@H](C)[C@H](CN(C)C(=O)Nc2cccc3ccccc23)Oc2ncc(Br)cc2C1=O	/	4	/	-2	-2	6	/	/	/	/
CC(C)(C)C(=O)/C=C/Nc1ccccc1O	-6	26*	-1	-10	15*	-19	8	3	-10	1
Cc1cccc(/N=C/c2sc3ccccc3c2O)n1	0	37*	-2	0	50*	-4	15	8	-41	-1
Cc1c(N)cc(N)cc1C(=O)O	-3	32*	-16	73*	74*	26*	12	6	-30	1	UHRF1 ctr MBD2=1;MBD2 DBD conf=-2
S=C(NC1CC1)SCc1ccco1	/	48*	-4	54*	35*	24*	12	0	0	2	UHRF1 ctr MBD2=8;MBD2 DBD conf=2
COC(=O)c1ccc(Cn2cnc3c(cnn3-c3ccc(F)cc3)c2=O)o1	-5	-2	-2	-4	1	2	/	/	/	/
Oc1ccc(Nc2ccccc2F)c2cccnc12	/	42*	/	-3	34*	-16	1	2	-8	1
